Screening results: PubChem BioAssay, several laboratories
Shown are actives, neighbours in structure and some others; about 3.5% of the full set was active somewhere.
FXIIa inh 1536 – human FXIIa protease inhibitors, primary screen, biochemical, 1536-well | Coagulation factor XII (Homo sapiens), P00748 | AID 800, 2007 | inhibition, % at 5 µM | purified FXIIa, Boc-QGR-AMC fluorogenic substrate, 2 h | hit rate 0.3% among 220,000; in the data active = inhibition above about 40%;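 also: 0% = enzyme with no compound and 100% = blank without enzyme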
AHR activator – AHR activators, primary screen, cell-based, luminescence, luciferase reporter, human; Aryl hydrocarbon receptor (Homo sapiens), P35869; AHR-responsive luciferase reporter cells; activation, % at 5 µM; hit rate 2.5% among 320,000; in the data active = activation above about 47%;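 also: 0% = vehicle wells and 100% = reference agonist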
Thrombin inh – human alpha-thrombin inhibitors, primary screen, counter-screen for coagulation protease inhibitor project, biochemical, 1536-well, fluorogenic AMC substrate; inhibition, % at 5 µM; hit rate 0.26% among 220,000; Boc-VPR-AMC fluorogenic substrate cleavage; Prothrombin (Homo sapiens), P00734;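 active = inhibition at or above 40%; inactive = inhibition below 40%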;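 also: 0% = enzyme with no compound and 100% = wells without enzyme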
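System: Human alpha-thrombin protein | Medium: pH 7.5 Tris (50 mM) with NaCl 150 mM, Tween 20 0.05% | Times: Enzyme reaction carried out at room temperature | Detection: AMC fluorescence, 355/460 nm | Evaluation: Percent inhibition scaled between no-compound controls and no-enzyme blanks | Benchmarks: Enzyme without compound as high, wells lacking enzyme as low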
STAT3 act – IL-6 driven STAT3 reporter potentiators, primary screen, U3A cells, luciferase, luminescence, MLSCN library. IL-6 STAT3-luciferase reporter; 100% = signal with IL-6 EC80 alone. hit rate 0.91% among 190,000. activation (% of control), % at 5.6 µM;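 active = activation above the screen-wide mean of compound activation plus 3 SD, cut at about 130% in these data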;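 also: 0% = background luminescence of wells with medium and substrate only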
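Test system: STAT3-luciferase reporter U3A cells; Detection: reporter luminescence signal; Times: 1 h compound pre-exposure, 6 h IL-6 stimulation, 37 °C; Benchmarks: IL-6-only high control; Also added: IL-6 stimulus at 33 ng/mL final.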
hK5 inh – human KLK5 protease inhibitors, primary screen, biochemical, 1536-well; recombinant hK5, fluorogenic AMC substrate cleavage; inhibition, % at 5 µM; hit rate 0.59% among 210,000;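 active = inhibition of 40% or more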;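 also: 0% = enzyme controls without compound and 100% = no-enzyme blanks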
FXIa inh – human FXIa protease inhibitors, primary screen, biochemical, 1536-well; AID 798, 2007; hit rate 0.14% among 220,000; inhibition, % at 5 µM; Coagulation factor XI (Homo sapiens), P03951; purified FXIa, Boc-Glu-Ala-Arg-AMC fluorogenic substrate;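 active = inhibition of at least 40%; inactive = inhibition below 40%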;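 also: fluorescence of freed AMC excited at 355 nm; 0% = enzyme without compound and 100% = no enzyme blank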
Target sequence (P03951 19-387 limits assumed): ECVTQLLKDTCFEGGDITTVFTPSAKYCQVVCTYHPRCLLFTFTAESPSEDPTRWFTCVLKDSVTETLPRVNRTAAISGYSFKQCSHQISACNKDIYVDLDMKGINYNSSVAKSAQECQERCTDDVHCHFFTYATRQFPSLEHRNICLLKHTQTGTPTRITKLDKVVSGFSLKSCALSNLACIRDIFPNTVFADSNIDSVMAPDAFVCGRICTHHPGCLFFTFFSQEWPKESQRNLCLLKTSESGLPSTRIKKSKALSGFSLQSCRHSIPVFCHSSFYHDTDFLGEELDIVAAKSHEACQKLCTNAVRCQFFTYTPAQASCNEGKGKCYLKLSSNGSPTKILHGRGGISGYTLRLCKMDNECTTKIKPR
Target sequence (P03951 388-625 limits assumed): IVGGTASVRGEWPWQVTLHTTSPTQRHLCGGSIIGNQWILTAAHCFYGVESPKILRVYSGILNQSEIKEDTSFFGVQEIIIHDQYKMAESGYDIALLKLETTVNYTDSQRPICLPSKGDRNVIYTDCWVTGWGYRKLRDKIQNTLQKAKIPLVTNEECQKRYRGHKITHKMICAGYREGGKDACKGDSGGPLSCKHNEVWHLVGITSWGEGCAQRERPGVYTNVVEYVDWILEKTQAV
AHR act confirm – AHR activators, confirmation, cell-based, luminescence, luciferase reporter, human; shares compounds with AHR activator; human cells, AHR-responsive luciferase reporter; activation, % at 9 µM; hit rate 87% among 2,300; AID 2845, 2010; in the data active = activation above about 49%;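 also: HepG2 hepatoma cells carrying a DRE-driven firefly luciferase reporter; 0% = vehicle wells and 100% = reference agonist wells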
PXR counter – human PXR activators, counter-screen for AHR activator project, cell-based, luciferase luminescence | shares compounds with AHR activator | cell-based PXR reporter | activation, % at 11.6 µM | hit rate 88% among 2,300; in the data active = activation above about 11%;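 also: human hepatoma DPX-2 cells expressing full-length human PXR; 0% = DMSO and 100% = reference agonist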
Active calls of the source: *.

How did C=CCNC(=S)N/N=C/c1cn(C)c2ccccc12 do in these assays?
FXIIa inh 1536: 6.3; AHR activator: 95.4*; Thrombin inh: -0.2; hK5 inh: 5.0; FXIa inh: 1.6; AHR act confirm: 74.5*; PXR counter: 166.7*

Results for COc1ccccc1/C=C/C(=O)N1CCCC1 ?
FXIIa inh 1536: 1.6; AHR activator: 84.0*; Thrombin inh: -6.6; STAT3 act: 91.0; hK5 inh: -8.6; FXIa inh: 0.8; AHR act confirm: 102.3*; PXR counter: 16.7*

How did NNC(=O)c1cc(-c2ccc(O)cc2)nc2ccc(Br)cc12 do in these assays?
FXIIa inh 1536: 9.3; AHR activator: 81.1*; Thrombin inh: 20.0; hK5 inh: 11.6; FXIa inh: 5.4; AHR act confirm: 39.5; PXR counter: 6.1

How did c1ccc(CSc2nnc3c4ccccc4c4ccccc4c3n2)cc1 do in these assays?
FXIIa inh 1536: 10.6; AHR activator: 33.6; Thrombin inh: 1.2; hK5 inh: -0.5; FXIa inh: 2.1

How did Cc1ccccc1-c1nsc(SCC(=O)Nc2ccc3c(c2)OCO3)n1 do in these assays?
FXIIa inh 1536: 7.2; AHR activator: 13.8; Thrombin inh: -10.7; STAT3 act: 99.2; hK5 inh: -4.3; FXIa inh: 2.4

What do the screens show for `O=C(Cc1nc2ccccc2[nH]1)N/N=C/c1ccccc1`?
FXIIa inh 1536: 11.8; AHR activator: 11.4; Thrombin inh: -11.8; STAT3 act: 98.0; hK5 inh: 1.0; FXIa inh: -2.5

What do the screens show for `Cn1cccc1/C=N/NC(=O)c1cccs1`?
AHR activator: 5.4

How did O=c1cc(-c2ccccc2)oc2ccc(Br)cc12 do in these assays?
AHR activator: 98.8*; AHR act confirm: 79.6*; PXR counter: 39.1*

What do the screens show for `O=C(O)c1cc(S(=O)(=O)N2CC3CC3C2C(=O)O)c(Cl)cc1Cl` (stereo unspecified)?
AHR activator: -3.4

How did O=C(Nc1cc(S(=O)(=O)Nc2ccc(Cl)cc2)ccc1N1CCCCC1)c1ccc(F)cc1Cl do in these assays?
FXIIa inh 1536: 8.6; AHR activator: 5.3; Thrombin inh: -2.3; STAT3 act: 110.0; hK5 inh: -11.8; FXIa inh: 3.3

What do the screens show for `CC(=O)c1ccc(OCCCC(=O)OCC(=O)Nc2ccc3[nH]c(=O)[nH]c3c2)cc1`?
AHR activator: 4.2

What do the screens show for `Cn1c(CNc2ccc(O)cc2)nc2ccccc21`?
AHR activator: 15.1

Results for Cc1c(C)c(C)c2[nH]c(-c3ccc4c(c3)OCO4)nc2c1C ?
AHR activator: 101.5*; AHR act confirm: 102.1*; PXR counter: 50.4*

Results for Cc1cc(C)n2nc(N)c(N=Nc3ccc(Cl)cc3)c2n1 ?
FXIIa inh 1536: -0.2; AHR activator: 109.2*; Thrombin inh: -4.0; STAT3 act: 96.8; hK5 inh: -13.3; FXIa inh: -1.4; AHR act confirm: 97.6*; PXR counter: 30.7*

Results for COC(=O)c1ccc(-c2noc(CN(Cc3nccn3C)C(C)C)n2)cc1 ?
FXIIa inh 1536: 9.8; AHR activator: 0.7; Thrombin inh: -9.2; STAT3 act: 101.3; hK5 inh: 3.5; FXIa inh: 1.5

Results for Clc1ccccc1Cn1nnc(-c2cccs2)n1 ?
FXIIa inh 1536: 4.0; AHR activator: 117.0*; Thrombin inh: 2.6; STAT3 act: 128.2; hK5 inh: -19.4; FXIa inh: -0.4; AHR act confirm: 149.6*; PXR counter: 37.4*

How did Cn1c(CNc2ccc(Br)cc2)nc2ccccc21 do in these assays?
AHR activator: 107.6*; AHR act confirm: 184.9*; PXR counter: 48.1*

What do the screens show for `CC(C)CN(C(=O)CN(C)C(=O)c1ccco1)c1c(N)n(CC(C)C)c(=O)[nH]c1=O`?
AHR activator: -0.4

How did Clc1cccc(/C(Cc2nc3ccccc3[nH]2)=N\Nc2ccccc2)c1 do in these assays?
FXIIa inh 1536: 17.8; AHR activator: 102.1*; Thrombin inh: 10.8; STAT3 act: 94.0; hK5 inh: 24.9; FXIa inh: 16.6; AHR act confirm: 95.7*; PXR counter: 42.5*

What do the screens show for `CN1\C(=C/C=C/C=C/C=[N+](C)C)C(C)(C)c2ccccc21`?
FXIIa inh 1536: 10.4; Thrombin inh: -0.1; STAT3 act: 57.8; hK5 inh: 1.0; FXIa inh: -1.0

How did COc1ccccc1NC(=O)c1sc2nc(-c3ccco3)ccc2c1N do in these assays?
FXIIa inh 1536: -9.1; AHR activator: 105.5*; Thrombin inh: 0.3; STAT3 act: 79.8; hK5 inh: 1.8; FXIa inh: 1.1; AHR act confirm: 94.5*; PXR counter: 20.5*

How did O=C1c2ccccc2-n2c1nc1ccccc1c2=O do in these assays?
FXIIa inh 1536: 5.6; AHR activator: 107.8*; Thrombin inh: -11.7; STAT3 act: 98.5; hK5 inh: 0.1; FXIa inh: -3.5; AHR act confirm: 155.0*; PXR counter: 30.5*

How did COc1ccc(CC2SC(N)=NC2=O)cc1 (stereo unspecified) do in these assays?
AHR activator: -0.1

How did Cc1cc(C)c2sc(NNC(=O)C3COc4ccccc4O3)nc2c1 (stereo unspecified) do in these assays?
FXIIa inh 1536: 12.0; AHR activator: 103.0*; Thrombin inh: 2.3; STAT3 act: 94.1; hK5 inh: -65.4; FXIa inh: 8.9; AHR act confirm: 69.4*; PXR counter: 24.8*

Results for CS(=O)(=O)N(CC(=O)Nc1cccc(F)c1)c1cccc([N+](=O)[O-])c1 ?
FXIIa inh 1536: 14.4; AHR activator: 4.3; Thrombin inh: -2.6; STAT3 act: 98.7; hK5 inh: 0.1; FXIa inh: -0.6

What do the screens show for `Nc1ccc(Nc2nc(-c3cccs3)cs2)cc1`?
FXIIa inh 1536: 8.1; AHR activator: 117.1*; Thrombin inh: 13.0; STAT3 act: 93.7; hK5 inh: -1.3; FXIa inh: -2.9; AHR act confirm: 12.3; PXR counter: 16.2*

Results for Oc1ccc(-c2csc(Nc3ccccn3)n2)c(O)c1 ?
AHR activator: 168.8*; AHR act confirm: 102.8*; PXR counter: 14.7*
